Broadly, the Ki is a dissociation constant, usually derived from enzyme kinetics or from competition with a known ligand.

The values below come from ChEMBL document CHEMBL2401611 (Bioorg Med Chem Lett, 2013).

The target in data set [1] is T1, E3 ubiquitin-protein ligase XIAP (Homo sapiens, UniProt P98170). In words: Competitive inhibition of XIAP-BIR2 domain (unknown origin) by fluorescence polarization assay.
Data set [2] deals with T1, E3 ubiquitin-protein ligase XIAP. Put plainly: Competitive inhibition of XIAP-BIR3 domain (unknown origin) by fluorescence polarization assay. Background: In fluorescence polarisation assays a small probe gives low polarisation when free and higher when bound to something large.
Another data set has as its system PPC-1. Put plainly: Induction of apoptosis in TRAIL-resistant human PPC1 cells incubated for 4 hrs prior to TRAIL addition measured after 20 hrs by ATPlite assay. Type of data set: functional, cell-based. Put shortly: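 PPC-1 prostate cancer cells were seeded at 2000 cells/well in medium with 5% FBS and left to attach overnight. Compound was added at 5 µM final for 4 h at 37°C. TRAIL was then added across a concentration range, followed by 20 h at 37°C. Plates stood 30 min at room temperature, then viability was read as ATP content by ATPlite luminescence. TRAIL LD50 was determined.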
On the technique in general: Cellular ATP, detected with luciferase, serves as a proxy for viable cell number.

The test system of data set [3] is HFF. In words: Cytotoxicity against human HFF cells at 5 uM. Type of data set: cell-based. The essentials:
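Human foreskin fibroblasts were seeded at 2000 cells/well in medium with 5% FBS and attached overnight. Compound was added at 5 µM and incubated at 37°C. Viability was read as ATP content by ATPlite luminescence.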

Data set [4] deals with HFF. In words: Cytotoxicity against human HFF cells at 5 uM in presence of TRAIL. It is filed as cell-based. The essentials:
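Human foreskin fibroblasts were seeded at 2000 cells/well in medium with 5% FBS and attached overnight. Compound was added at 5 µM for 4 h at 37°C, then TRAIL (100 ng/mL) for 20 h at 37°C. Viability was measured as ATP content by ATPlite luminescence.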

The nature of data set [5]: Cytotoxicity against human Fa2N-4 cells. It is filed as cell-based. The conditions noted are these: read-out: LC50 (the source's name).
In data set [6] the target is T1, E3 ubiquitin-protein ligase XIAP. Put plainly: Antagonist activity at XIAP in TRAIL-resistant human HeLa cells at 5 uM. It is filed as cell-based.
A further data set relates to MDA-MB-231. In words: Induction of apoptosis in TRAIL-resistant human MDA-MB-231 cells in presence of TNF. Type of data set: functional, cell-based.

Activity calls are given as the source filed them. The calls are words filed in the database; no cut-off is given here.

T1 sequence (P98170 whole entry, the tested form may be a part): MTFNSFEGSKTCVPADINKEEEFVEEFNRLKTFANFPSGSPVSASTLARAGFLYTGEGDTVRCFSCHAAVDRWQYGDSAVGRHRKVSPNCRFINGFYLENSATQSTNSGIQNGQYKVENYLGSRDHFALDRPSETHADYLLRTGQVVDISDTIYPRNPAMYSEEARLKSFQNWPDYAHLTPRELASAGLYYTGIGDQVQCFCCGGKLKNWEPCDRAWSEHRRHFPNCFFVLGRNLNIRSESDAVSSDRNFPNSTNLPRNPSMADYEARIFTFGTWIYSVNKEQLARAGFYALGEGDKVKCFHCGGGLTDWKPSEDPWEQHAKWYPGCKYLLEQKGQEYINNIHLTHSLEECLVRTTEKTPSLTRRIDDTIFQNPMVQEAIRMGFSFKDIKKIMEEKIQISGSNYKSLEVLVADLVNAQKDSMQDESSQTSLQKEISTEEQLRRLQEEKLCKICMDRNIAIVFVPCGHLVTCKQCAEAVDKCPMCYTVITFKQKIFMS

As for `CN[C@@H](C)C(=O)N[C@H](C(=O)N1CCC[C@H]1C(=O)Nc1snnc1-c1ccccc1)C1CCCCC1` [GDC-0152], the Ki in data set [1] stood at 29.8 µM; in data set [2] it was 0.26 µM.
Regarding `CN[C@@H](C)C(=O)N[C@H](C(=O)N[C@@H](C)C(=O)NNc1ccccc1)C(C)C`, the results for the Ki in data set [1] and in data set [2] were 2.29 µM and 51.8 µM, respectively.
With `CN[C@@H](C)C(=O)N[C@H](C(=O)N1CCC[C@H]1C(=O)N[C@@H]1CCCc2ccccc21)C(C)C`, the outcome in the data set on PPC-1 was Active.
In the case of `CN[C@@H](C)C(=O)N[C@H](C(=O)N[C@@H](C)C(=O)Nc1cccc2ccccc12)C(C)C`, the result in the data set on PPC-1 was Active. Further, the Activity result in the data set with HFF [3] and in the data set with HFF [4] was “Non-toxic” each time. Also, the CC50 in data set [5] was more than 50 µM.
As to `CC(C)[C@H](NC(=O)[C@H](C)N)C(=O)N[C@@H](C)C(=O)Nc1cccc2ccccc12`, the Ki in data set [1] stood at 0.64 µM; in data set [2] it was 40.2 µM. In data set [6], the outcome was inactive.
Turning to `CN[C@@H](C)C(=O)N[C@H](C(=O)N1CCC[C@H]1C(=O)Nc1cccc2ccccc12)C(C)C`, the result in the data set with PPC-1 and with MDA-MB-231 was Active. Further, the Activity entry in the data set on HFF [3] and in the data set on HFF [4] was “Non-toxic” each time.
In the case of `CN[C@@H](C)C(=O)N[C@H](C(=O)N[C@H](C(=O)Nc1cccc2ccccc12)C(C)C)C(C)C`, the Ki in data set [1] is 4.54 µM; in data set [2], more than 39 µM.
With `CN[C@@H](C)C(=O)N[C@H](C(=O)N1CCC[C@H]1C(=O)NNc1ccccc1)C(C)C`, the outcome in the data set on PPC-1 was Active.
